Laboratory results taken from ChEMBL document CHEMBL4011629, “New Disubstituted Quindoline Derivatives Inhibiting Burkitt's Lymphoma Cell Proliferation by Impeding c-MYC Transcription” (J Med Chem, 2017).
Calls of active or inactive are those of the source. No cut-off for these calls is given here.

Key:
[1] = Drug uptake in human Raji cells at 1 uM after 6 hrs; format: ADME, cell-based
[2] = tested on: Raji; assay: Induction of apoptosis in human Raji cells assessed as downregulation of Cyclin D1 expression after 12 hrs by Western blot method; format: functional, cell-based
Outline: (§1)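 After compound exposure (12 h for cell-cycle and apoptosis markers), RAJI cells were lysed in 1% NP-40 buffer. Protein at 50 μg per lane was run on 3–12% SDS-PAGE and transferred to nitrocellulose. Blots were probed with primary antibodies (GAPDH as loading reference) and detected with an HRP secondary and enhanced chemiluminescence.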

[3] = Stabilization of 5'-FAM/3'-TAMRA labeled c-Myc Pu22 G-quadruplex DNA (unknown origin) assessed as change in melting temperature at 2 uM by FRET assay
Outline: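 FRET melting of FAM/TAMRA-labelled FPu22T (0.2 μM) in 10 mM Tris-HCl pH 7.4 with 2 mM KCl, ligand 2 μM, in a real-time PCR machine. Excitation 470 nm, emission 530 nm, read every 1 °C from 37 to 99 °C after 30 s hold at each step; ΔTm versus probe alone.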

[4] = tested on: Raji; assay: Induction of apoptosis in human Raji cells assessed as necrotic cells at 1 uM after 48 hrs by Annexin V-FITC/propidium iodide staining based flow cytometry relative to control; format: functional
Outline: (§2)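 RAJI cells exposed to compound or control medium for 12 or 48 h were washed in PBS and resuspended in binding buffer. They were stained with FITC annexin V and PI for 15 min in the dark, and fluorescence was measured by flow cytometry.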

[5] = tested on: Raji; assay: Induction of apoptosis in human Raji cells assessed as necrotic cells at 1 uM after 12 hrs by Annexin V-FITC/propidium iodide staining based flow cytometry relative to control; format: functional; outline: as §2
[6] = tested on: Mus musculus; assay: Toxicity in NOD/SCID nude mouse xenografted with human Raji cells assessed as reduction in body weight at 15 to 30 mg/kg, ip administered once daily for 2 weeks measured every day during compound dosing; format: organism-based; details: in vivo, 336 h
Outline: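 NOD/SCID mice implanted subcutaneously in the underarm with 5 × 10^6 RAJI cells in 100 μL RPMI 1640 with 10% serum; tumours grown about 1 week, then mice randomized. Body weight recorded daily; organ weights taken at end.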

[7] = tested on: Raji; assay: Antitumor activity against human Raji cells xenografted in NOD/SCID nude mouse assessed as reduction in tumor weight at 15 to 30 mg/kg, ip administered once daily for 2 weeks relative to control; format: functional, organism-based
Outline: (§3)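 NOD/SCID mice were implanted subcutaneously in the underarm with RAJI cells (5 × 10^6 per 100 μL of RPMI 1640 with 10% serum). Tumours reached […] after 1 week, and mice were then randomised. […] Tumour volume was recorded daily and tumour weight at the end.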

[8] = Selectivity ratio of Kd for 5'-FAM labeled duplex DNA (unknown origin) to Kd for 5'-FAM labeled c-Myc Pu27 G-quadruplex DNA (unknown origin)
Outline: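 MST binding: FAM-Pu27 or FAM-duplex oligo at 10 μM in 10 mM Tris-HCl pH 7.4 with 150 mM KCl, annealed 95 °C 5 min, slow-cooled, held 4 °C overnight. Ligand titrated as a 12-point series, 0–20 μM for G4 or up to 200 μM for duplex. KD fitted with Hill model; three replicates.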

[9] = species on record: Homo sapiens; assay: Stabilization of c-Myc G-quadruplex DNA in human Raji cells assessed as downregulation of c-Myc protein level after 6 hrs by Western blot method; format: cell-based
Outline: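 Western blot of RAJI cells treated either with 1 μM for 6, 12, 24 and 48 h or with graded concentrations for 6 h. Lysed in 1% NP-40, 50 μg protein/lane on 3–12% SDS-PAGE, nitrocellulose, probed for c-MYC, NM23-H2, GAPDH loading control, HRP secondary with ECL; untreated control, three replicates.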

[10] = tested on: Raji; assay: Induction of apoptosis in human Raji cells assessed as downregulation of Cyclin D3 expression after 12 hrs by Western blot method; format: functional, cell-based; outline: as §1
[11] = tested on: Raji; assay: Antitumor activity against human Raji cells xenografted in NOD/SCID nude mouse assessed as reduction in tumor volume at 15 mg/kg, ip administered once daily for 2 weeks relative to control; format: functional; outline: as §3
[12] = Inhibition of NM23-H2 binding to 5'-biotin labeled c-Myc Pu27 G-quadruplex DNA (unknown origin) […] by ELISA
Outline: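 Biotin-Pu27 at 100 nM in 10 mM Tris-HCl pH 7.4 with 100 mM KCl was annealed and captured on streptavidin plates. Compound (serial halving from 50 μM in 3% BSA blocking buffer) was preincubated with 250 nM NM23-H2 for 1 h at 25 °C, then added to the DNA at 4 °C overnight. Bound protein was detected with anti-NM23-H2, an HRP secondary and TMB, read at A450; three replicates, DMSO control.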

[13] = tested on: Raji; assay: Antitumor activity against human Raji cells xenografted in NOD/SCID nude mouse assessed as reduction in tumor volume at 30 mg/kg, ip administered once daily for 2 weeks relative to control; format: functional; outline: as §3
[14] = tested on: Raji; assay: Cell cycle arrest in human Raji cells assessed as accumulation at G0/G1 phase after 6 hrs by propidium iodide staining based flow cytometry (reference value: 38.5%); format: functional
[15] = tested on: Raji; assay: Induction of apoptosis in human Raji cells assessed as upregulation of p27 expression up to 4 uM after 12 hrs by Western blot method; format: functional, cell-based; outline: as §1
[16] = Binding affinity to 5'-FAM labeled c-Myc Pu27 G-quadruplex DNA (unknown origin) in presence of K+ ions by MST analysis
Outline: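 The DNA was annealed at 95 °C for 5 min, slowly cooled and held at 4 °C overnight. Ligand was run as a 12-point series, 0–20 μM for Pu27 and up to 200 μM for duplex. MST was measured, and KD was fitted to a Hill model from three replicates.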

[17] = tested on: Raji; assay: Cell cycle arrest in human Raji cells assessed as accumulation at G2/M phase after 6 hrs by propidium iodide staining based flow cytometry (reference value: 24.4%); format: functional
[18] = tested on: Raji; assay: Induction of apoptosis in human Raji cells assessed as upregulation of cleaved PARP expression up to 4 uM after 12 hrs by Western blot method; format: functional, cell-based; outline: as §1
[19] = tested on: Raji; assay: Induction of apoptosis in human Raji cells assessed as early apoptotic cells at 1 uM after 48 hrs by Annexin V-FITC/propidium iodide staining based flow cytometry (reference value: 1.8%); format: functional; outline: as §2
[20] = tested on: Raji; assay: Induction of apoptosis in human Raji cells assessed as upregulation of cleaved caspase-9 expression up to 4 uM after 12 hrs by Western blot method; format: functional, cell-based; outline: as §1
[21] = tested on: Raji; assay: Cell cycle arrest in human Raji cells assessed as accumulation at S phase after 48 hrs by propidium iodide staining based flow cytometry (reference value: 32.2%); format: functional
[22] = tested on: Raji; assay: Induction of apoptosis in human Raji cells assessed as early apoptotic cells at 1 uM after 12 hrs by Annexin V-FITC/propidium iodide staining based flow cytometry (reference value: 2.3%); format: functional; outline: as §2
[23] = tested on: Raji; assay: Antiproliferative activity against human Raji cells after 48 hrs by MTT assay; format: functional, cell-based
Outline: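 RAJI cells were seeded at 5 × 10^3 cells per well and treated for 48 h, with a DMSO-matched control. MTT at 0.5 mg/mL was added for 4 h at 37 °C, followed by overnight lysis at 37 °C and absorbance at 570 nm. Each assay was done in triplicate. IC50 came from the dose-dependent percentage survival versus the control.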

With `CN(C)CCCNc1c2ccccc2nc2c1oc1ccc(OCC3CCN(C)CC3)cc12` the Drug uptake [1] was “Active”, the Activity [2] was “Dose-dependent effect” and the ΔTm [3] was 26.6 °C. The Activity [4] was 0%, the Activity [5] was 0% and the Activity [6] was “Non-Toxic”. For the same compound, the Activity [7] was “Active”, the Selectivity ratio [8] was 8 and the Activity [9] was “Dose-dependent effect”. For the same compound, the Activity [10] was “Dose-dependent effect”, the T/C [11] was 33.3% and the inhibition [12] was “Dose-dependent effect”. The T/C [13] was 26.6%, the Activity [14] was 50.2% and the Activity [15] was “Active”. For the same compound, the Kd [16] was 1300 nM, the Activity [17] was 26.8% and the Activity [18] was “Active”. For the same compound, the Activity [19] was 52.9%, the Activity [20] was “Active” and the Activity [21] was 21.4%. For the same compound, the Activity [22] was 18.9% and the IC50 [23] was 4700 nM.
